In the library only some 3.7% were active in any assay of this set; here they are far more common.
hERG rescue: shields human hERG channel from block by proarrhythmic agents. activation (rescue from dofetilide block), less the hit threshold, % at 10 µM. CHO-hERG, FluxOR thallium flux, dofetilide IC70 present. 0.51% of 310,000 active. Q12809;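 active = activation above the mean of controls blocked by dofetilide plus 5 SD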;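 also: thallium influx through hERG after potassium depolarization seen as dye fluorescence rise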
KCNQ1 inh: inhibitors of human KCNQ1 potassium channel | P51787 | CHO-K1 KCNQ1, FluxOR thallium flux fluorescence; active compounds read high | B-score at 10 µM | 1.3% of 310,000 active | AID 2642;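 active = compounds whose thallium flux B-score, printed positive for inhibition, exceeds three library SD while starting fluorescence stays within three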;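 also: channel opened by potassium depolarization with thallium stimulus after 20 min compound exposure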
Target sequence (P51787 whole entry, looked up): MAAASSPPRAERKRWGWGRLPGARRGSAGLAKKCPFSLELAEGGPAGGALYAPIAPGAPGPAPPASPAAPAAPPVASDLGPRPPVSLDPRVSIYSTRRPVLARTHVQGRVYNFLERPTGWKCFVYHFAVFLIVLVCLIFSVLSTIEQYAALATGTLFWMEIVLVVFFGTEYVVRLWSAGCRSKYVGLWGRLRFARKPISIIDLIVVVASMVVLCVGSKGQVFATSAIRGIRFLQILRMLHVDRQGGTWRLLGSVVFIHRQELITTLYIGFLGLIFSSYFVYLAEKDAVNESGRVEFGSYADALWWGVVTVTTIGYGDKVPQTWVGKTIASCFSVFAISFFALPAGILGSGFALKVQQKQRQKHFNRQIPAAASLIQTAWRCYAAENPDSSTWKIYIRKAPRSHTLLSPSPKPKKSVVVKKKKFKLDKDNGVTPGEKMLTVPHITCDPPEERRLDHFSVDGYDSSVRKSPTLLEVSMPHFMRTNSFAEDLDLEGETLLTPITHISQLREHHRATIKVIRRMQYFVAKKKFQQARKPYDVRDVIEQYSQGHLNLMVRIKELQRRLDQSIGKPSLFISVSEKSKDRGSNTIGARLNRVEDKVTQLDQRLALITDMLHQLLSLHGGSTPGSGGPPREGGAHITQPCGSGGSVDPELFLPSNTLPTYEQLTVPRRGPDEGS
KCNK9 inh: human KCNK9 channel inhibition | HEK293 KCNK9, FluxOR thallium flux fluorescence; active compounds read low | B-score at 10 µM | 1.2% of 310,000 active;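 active = ratio B-score over 3 SD below the library mean, with starting fluorescence within 5 SD of its mean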;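 also: negative B-score means less thallium flux so channel inhibition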
Kir21 block: blocks the mouse Kir2.1 inward-rectifier potassium channel | 0.85% of 310,000 active | HEK293-Kir2.1, FluxOR thallium flux fluorescence; active compounds read low | AID 1672 | P35561 | B-score at 10 µM;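 active = fluorescence ratio B-score at or below minus 3 SD of library scores, with starting-brightness B-score within 2 SD, cut at about -4.2 in these data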;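 also: channel flux triggered by added potassium and thallium sulfate stimulus; B-score of peak minus minimum fluorescence over baseline after thallium stimulus; more negative B-score means stronger Kir2.1 block with less thallium influx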
KCNK3 block: human KCNK3 channel inhibition, primary screen; O14649; CHO-KCNK3 thallium flux, FluxOR fluorescence; active compounds read low; B-score at 10 µM; 0.84% of 340,000 active;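 active = B-score under library mean minus 4 SD, starting fluorescence ratio at most library mean plus 5 SD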;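 also: more negative B-score means stronger inhibition of thallium flux through KCNK3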
KCNQ1 pot: potentiators or activators of human KCNQ1 potassium channel. P51787. CHO-K1 KCNQ1, thallium flux FluxOR fluorescence; active compounds read high. B-score at 10 µM. 0.35% of 310,000 active. AID 2648;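 active = fluorescence ratio B-score, a plate-corrected score, at least three library SD, with initial intensity B-score within 5 SD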
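Test system: CHO-K1 cells stably expressing KCNQ1 / Medium: assay buffer / Also added: depolarizing K+/Tl+ stimulus, K2SO4 and Tl2SO4 each 12.5 mM in 5x stock / Incubation: 90 min dye loading and 20 min compound exposure, both at room temperature / Signal: thallium influx via FluxOR fluorescence, kinetic imaging / Evaluation: B score of baseline-normalized fluorescence ratio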
* marks the source's active call; other numbers are inactive results.

Results for CC(=O)c1cccc(NC(=O)C(=O)Nc2cccc3ccccc23)c1 ?
hERG rescue: 5.2*; KCNQ1 inh: inactive; KCNK9 inh: inactive; Kir21 block: -1.2; KCNK3 block: inactive; KCNQ1 pot: inactive

How did C=CCN1C(=O)S/C(=C/c2ccsc2)C1=O do in these assays?
hERG rescue: -1; KCNQ1 inh: inactive; KCNK9 inh: inactive; Kir21 block: -1.3; KCNK3 block: inactive; KCNQ1 pot: inactive

How did COC(=O)C1=C(C)N(Cc2ccccc2)C(=NCc2cccc(C(F)(F)F)c2)N[C@H]1c1cccc(F)c1 do in these assays?
hERG rescue: -29; KCNQ1 inh: inactive; KCNK9 inh: inactive; Kir21 block: -5.6*; KCNK3 block: inactive; KCNQ1 pot: inactive

How did CCN(CC)S(=O)(=O)c1ccc(C(=O)NCc2n[nH]c(=S)n2-c2ccc(Cl)c(Cl)c2)cc1 do in these assays?
hERG rescue: -18; KCNQ1 inh: inactive; KCNK9 inh: inactive; Kir21 block: -0.25; KCNK3 block: inactive; KCNQ1 pot: inactive

Results for Cc1ccc(C(=O)CC(=O)c2cccc(F)c2)c(O)c1 ?
hERG rescue: 10*; KCNQ1 inh: inactive; KCNK9 inh: inactive; Kir21 block: -1.4; KCNK3 block: inactive; KCNQ1 pot: 16*

How did COc1ccc(-c2ccc(OC)c([C@H]3[C@@H]4C=CCC[C@@]4(C)C(=O)N3Cc3ccccc3)c2)cc1OC do in these assays?
hERG rescue: -16; KCNQ1 inh: inactive; KCNK9 inh: inactive; Kir21 block: 0.44; KCNK3 block: inactive; KCNQ1 pot: inactive

What do the screens show for `OC(CNCCc1ccc(C(F)(F)F)cc1)COC(c1ccccc1)c1ccccc1` (centres undefined)?
hERG rescue: -27; KCNQ1 inh: inactive; KCNK9 inh: inactive; Kir21 block: -7.9*; KCNK3 block: inactive; KCNQ1 pot: inactive

How did Cc1nn(-c2ccccn2)c2c1C(c1ccccc1Cl)C1=C(N2)c2ccccc2C1=O (centres undefined) do in these assays?
hERG rescue: -8; KCNQ1 inh: inactive; KCNK9 inh: -7*; Kir21 block: -0.36; KCNK3 block: inactive; KCNQ1 pot: inactive

How did CC(C)CC(=O)NC(NC(=S)Nc1sc2c(c1C#N)CCCC2)C(Cl)(Cl)Cl (centres undefined) do in these assays?
hERG rescue: -19; KCNQ1 inh: inactive; KCNK9 inh: -7.4*; Kir21 block: 2.6; KCNK3 block: inactive; KCNQ1 pot: inactive

What do the screens show for `CC(C)C1C(c2ccccc2)N(C)C(c2ccccc2)CC1(O)c1ccccc1` (centres undefined)?
hERG rescue: -9; KCNQ1 inh: inactive; KCNK9 inh: inactive; Kir21 block: 0.58; KCNK3 block: inactive; KCNQ1 pot: inactive

What do the screens show for `COc1ccc(N2C(=O)[C@@H]3[C@H](C2=O)[C@H](C(=O)c2ccc(OC(C)=O)cc2)N2N=CC=C[C@@H]32)cc1`?
hERG rescue: -11; KCNQ1 inh: inactive; KCNK9 inh: inactive; Kir21 block: -4.8*; KCNQ1 pot: inactive

What do the screens show for `COc1nccnc1NS(=O)(=O)c1ccc(NCc2cc(Br)ccc2O)cc1`?
hERG rescue: -10; KCNQ1 inh: inactive; KCNK9 inh: inactive; Kir21 block: -1.4; KCNK3 block: inactive; KCNQ1 pot: inactive

Results for O=C(c1ccccc1)c1ccc(OCC(O)CNCc2ccc(Cl)cc2)cc1 (centres undefined) ?
hERG rescue: -16; KCNQ1 inh: inactive; KCNK9 inh: inactive; Kir21 block: -4.7*; KCNK3 block: inactive; KCNQ1 pot: inactive

How did O=C(NCc1nnc(SCC(=O)N2CCCc3ccccc32)n1-c1ccccc1)c1cccc2ccccc12 do in these assays?
hERG rescue: -13; KCNQ1 inh: inactive; KCNK9 inh: inactive; Kir21 block: -0.51; KCNK3 block: inactive; KCNQ1 pot: inactive

How did CN1CCC(=C(c2ccccc2)c2ccc(Br)cc2)CC1 do in these assays?
hERG rescue: -18; KCNQ1 inh: inactive; KCNK9 inh: inactive; Kir21 block: -8.6*; KCNK3 block: inactive; KCNQ1 pot: inactive

How did Cc1ccc(S(=O)(=O)CC(=O)Nc2nc(-c3ccccc3)cs2)cc1 do in these assays?
hERG rescue: -8; KCNQ1 inh: 6*; KCNK9 inh: inactive; Kir21 block: 0.85; KCNK3 block: inactive; KCNQ1 pot: inactive

What do the screens show for `O=C(Nc1cc(C(F)(F)F)ccc1Cl)C(Sc1nnc(-c2cccs2)o1)c1ccccc1` (centres undefined)?
hERG rescue: -13; KCNQ1 inh: 6*; KCNK9 inh: inactive; Kir21 block: -1.9; KCNK3 block: inactive; KCNQ1 pot: inactive

What do the screens show for `CCN1C(=O)C(=O)N(CC(=O)N(C)CC(=O)Nc2ccccc2C(F)(F)F)C1=O`?
KCNK3 block: inactive

Results for O=C(NC(=S)Nc1ncc(Br)cc1Br)c1ccccc1 ?
hERG rescue: 1; KCNQ1 inh: inactive; KCNK9 inh: inactive; Kir21 block: 1.5; KCNK3 block: inactive; KCNQ1 pot: 7*

Results for FC(F)c1nnc2c(Cl)cc(C(F)(F)F)cn12 ?
hERG rescue: 6.4*; KCNQ1 inh: inactive; KCNK9 inh: inactive; Kir21 block: -1.1; KCNK3 block: inactive; KCNQ1 pot: inactive

What do the screens show for `O=CC1=C(c2ccccc2)Oc2ccccc2O1`?
hERG rescue: -9; KCNQ1 inh: 6*; KCNK9 inh: inactive; Kir21 block: -7.6*; KCNK3 block: inactive; KCNQ1 pot: inactive

What do the screens show for `O=C(O)CSCC(=O)N(Cc1ccccc1)c1nc(-c2ccccc2)c(-c2ccccc2)s1`?
hERG rescue: -13; KCNQ1 inh: 8*; KCNK9 inh: inactive; Kir21 block: 1.6; KCNK3 block: inactive; KCNQ1 pot: inactive

What do the screens show for `Cc1ccc(C2=N/C(=C\c3c(C)nn(-c4ccccc4)c3N3CCCC3)C(=O)O2)cc1`?
hERG rescue: -18; KCNQ1 inh: 9*; KCNK9 inh: inactive; Kir21 block: 0.96; KCNK3 block: inactive; KCNQ1 pot: inactive

Results for c1ccc(-c2nc(NCCCn3ccnc3)c3oc4ccccc4c3n2)cc1 ?
hERG rescue: -33; KCNQ1 inh: inactive; KCNK9 inh: inactive; Kir21 block: -4.4; KCNK3 block: inactive; KCNQ1 pot: inactive

Results for CCOc1ccc2ccccc2c1CNCCc1ccc(S(N)(=O)=O)cc1 ?
hERG rescue: -3; KCNQ1 inh: inactive; KCNK9 inh: inactive; Kir21 block: -4.4*; KCNK3 block: inactive; KCNQ1 pot: inactive

How did Cc1ccc(COn2c(-c3ccc(Cl)cc3)nc3ccc([N+](=O)[O-])cc32)cc1 do in these assays?
hERG rescue: -7; KCNQ1 inh: inactive; KCNK9 inh: inactive; Kir21 block: 0.21; KCNK3 block: inactive; KCNQ1 pot: inactive

How did CCc1ccccc1Nc1nc(N)nc(COC(=O)CCNS(=O)(=O)c2ccccc2)n1 do in these assays?
hERG rescue: -17; KCNQ1 inh: inactive; KCNK9 inh: -8.1*; Kir21 block: -0.03; KCNK3 block: inactive; KCNQ1 pot: inactive

Results for COC(=O)c1cc(-c2cccc(OC)c2)on1 ?
hERG rescue: 7.2*; KCNQ1 inh: inactive; KCNK9 inh: inactive; Kir21 block: 0.02; KCNK3 block: inactive; KCNQ1 pot: inactive

What do the screens show for `Cc1ccc(S(=O)(=O)N(C)c2ccc(OC(=O)COc3ccccc3)cc2)cc1`?
KCNK3 block: inactive

Compound activity deposited in PubChem by Johns Hopkins Ion Channel Center.
